The target in this assay is T1, HNA polymerase T6G12_I521L (Thermococcus gorgonarius, UniProt P56689, A485L/A681S/D141A/D669Q/E143A/E609K/E664Q/E730G/I521L/I610M/K659Q/K671H/K674R/L704P/Q665P/R668K/T676R/V589A/V93Q).
T1 sequence (P56689 1-773 V93Q/D141A/E143A/A485L/I521L/V589A/E609K/I610M/K659Q/E664Q/Q665P/R668K/D669Q/K671H/K674R/T676R/A681S/L704P/E730G): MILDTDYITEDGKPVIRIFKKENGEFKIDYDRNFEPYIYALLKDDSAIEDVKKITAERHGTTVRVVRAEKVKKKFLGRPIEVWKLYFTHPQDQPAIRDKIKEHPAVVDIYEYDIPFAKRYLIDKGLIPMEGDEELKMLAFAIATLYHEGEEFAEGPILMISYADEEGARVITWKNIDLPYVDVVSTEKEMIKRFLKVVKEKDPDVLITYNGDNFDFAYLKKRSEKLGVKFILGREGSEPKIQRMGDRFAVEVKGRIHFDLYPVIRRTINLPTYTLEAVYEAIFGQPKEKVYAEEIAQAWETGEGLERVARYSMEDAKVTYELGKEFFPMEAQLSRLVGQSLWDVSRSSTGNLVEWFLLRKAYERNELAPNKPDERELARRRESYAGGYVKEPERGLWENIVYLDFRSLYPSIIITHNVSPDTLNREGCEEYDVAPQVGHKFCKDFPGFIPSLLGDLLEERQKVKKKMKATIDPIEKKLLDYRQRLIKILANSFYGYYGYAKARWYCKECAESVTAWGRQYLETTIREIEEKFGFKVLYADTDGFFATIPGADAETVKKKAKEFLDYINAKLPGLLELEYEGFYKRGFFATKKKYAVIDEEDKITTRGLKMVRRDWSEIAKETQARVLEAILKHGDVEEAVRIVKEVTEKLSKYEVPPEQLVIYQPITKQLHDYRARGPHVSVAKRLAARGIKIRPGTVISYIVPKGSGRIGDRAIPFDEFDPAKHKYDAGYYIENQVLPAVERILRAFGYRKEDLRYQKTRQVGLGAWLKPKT
The class given is biochemical. Particulars: global fitting, k3 fitted; duplex P2T3, 50°C. In a few lines: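 Quench-flow at 50 °C: enzyme with P2T3 in 2× Thermopol mixed with nucleotide plus MgSO4 (1 mM extra Mg2+ final). Nucleotide 1.6–100 µM, 4–5 levels; ageing 5 ms–60 s. Quenched with 0.3 M EDTA; 18% denaturing PAGE; duplicates. Active enzyme level set by active-site titration (50 ms dTTP pulse, quadratic fit). Global Matlab least-squares fit; k3 refitted fixed at 0.01 or 0.02 s−1; SD from covariance matrix.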

Consider `Cc1cn([C@@H]2CO[C@H](COP(=O)(O)OP(=O)(O)OP(=O)(O)O)[C@@H](O)C2)c(=O)[nH]c1=O` [hTTP], for which the “k2 = kpol” value came to 0.62 ± 0.13 s⁻¹ and the k3 worked out at 0.028 ± 0.002 s⁻¹.

(Values after publication PMC6412122 (Nucleic Acids Research, 2019).)
